For experiment [1], the target named is T1, Alkaline phosphatase, tissue-nonspecific isozyme (Homo sapiens, UniProt P05186).
T1 sequence (P05186 whole entry): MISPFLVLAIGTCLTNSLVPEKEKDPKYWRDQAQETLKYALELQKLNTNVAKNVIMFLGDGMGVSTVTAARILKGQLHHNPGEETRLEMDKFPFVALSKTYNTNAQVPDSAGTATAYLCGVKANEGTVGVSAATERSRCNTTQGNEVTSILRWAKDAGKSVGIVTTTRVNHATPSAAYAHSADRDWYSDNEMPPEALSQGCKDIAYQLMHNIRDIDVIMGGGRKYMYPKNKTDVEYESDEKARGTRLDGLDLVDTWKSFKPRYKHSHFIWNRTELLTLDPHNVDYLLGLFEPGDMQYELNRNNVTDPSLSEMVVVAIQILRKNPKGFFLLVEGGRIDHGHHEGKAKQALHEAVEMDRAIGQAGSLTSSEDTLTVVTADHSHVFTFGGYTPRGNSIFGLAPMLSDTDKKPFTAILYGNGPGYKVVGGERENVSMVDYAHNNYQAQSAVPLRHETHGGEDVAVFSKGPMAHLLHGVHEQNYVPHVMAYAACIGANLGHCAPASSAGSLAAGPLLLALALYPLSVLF
As to the kind of experiment: Inhibition of TNSALP. A digest of the protocol:
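TNAP activity read on an EnVision plate reader in 100 mM diethanolamine-HCl, pH 9.8, with 1 mM MgCl₂, 20 μM ZnCl₂ and 50 μM CDP-star as substrate.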

The nature of experiment [2]: Selectivity of TNSALP over GAPDH.
Experiment [3] has as its target Alkaline phosphatase, placental type (Homo sapiens, UniProt P05187). As to the kind of experiment: Inhibition of PLAP.
Experiment [4] in a line: Selectivity of TNSALP over PLAP.
Experiment [5] addresses Glyceraldehyde-3-phosphate dehydrogenase (Homo sapiens, UniProt P04406). Briefly: Inhibition of GAPDH.

Consider 25 molecules from ChEMBL document CHEMBL1139306, “Design and synthesis of pyrazole derivatives as potent and selective inhibitors of tissue-nonspecific alkaline phosphatase (TNAP)” (Bioorg Med Chem Lett, 2009).

Chain of Alkaline phosphatase, placental type (P05187 whole entry): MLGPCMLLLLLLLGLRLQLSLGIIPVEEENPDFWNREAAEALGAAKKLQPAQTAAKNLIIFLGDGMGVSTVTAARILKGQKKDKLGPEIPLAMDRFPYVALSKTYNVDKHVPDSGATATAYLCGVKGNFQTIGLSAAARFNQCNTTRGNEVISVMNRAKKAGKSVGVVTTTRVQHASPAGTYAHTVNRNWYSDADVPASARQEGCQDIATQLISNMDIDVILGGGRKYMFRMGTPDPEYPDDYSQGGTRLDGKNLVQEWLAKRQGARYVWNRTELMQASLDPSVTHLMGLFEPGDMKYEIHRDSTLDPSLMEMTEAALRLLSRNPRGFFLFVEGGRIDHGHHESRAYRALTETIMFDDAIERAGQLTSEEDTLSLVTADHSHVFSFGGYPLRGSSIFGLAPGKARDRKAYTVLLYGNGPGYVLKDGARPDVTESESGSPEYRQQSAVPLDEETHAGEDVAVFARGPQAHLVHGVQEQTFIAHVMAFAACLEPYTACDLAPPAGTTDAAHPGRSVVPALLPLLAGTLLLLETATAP
Chain of Glyceraldehyde-3-phosphate dehydrogenase (P04406 whole entry): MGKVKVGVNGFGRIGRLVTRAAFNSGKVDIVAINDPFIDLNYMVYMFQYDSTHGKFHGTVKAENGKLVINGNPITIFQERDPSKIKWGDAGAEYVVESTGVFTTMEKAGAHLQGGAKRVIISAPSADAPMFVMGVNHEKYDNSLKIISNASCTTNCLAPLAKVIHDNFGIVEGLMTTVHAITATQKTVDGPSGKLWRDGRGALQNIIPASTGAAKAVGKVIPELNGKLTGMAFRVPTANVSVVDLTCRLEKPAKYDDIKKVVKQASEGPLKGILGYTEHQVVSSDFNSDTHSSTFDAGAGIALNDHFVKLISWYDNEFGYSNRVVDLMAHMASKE

Regarding `CN(C)C(=O)c1cc(-c2ccc(Cl)cc2Cl)n[nH]1`, it took 119 nM to reach half-maximal inhibition in experiment [1] (IC50).

In the case of `CN1CCN(C(=O)c2cc(-c3ccc(Cl)cc3Cl)n[nH]2)CC1`, the 50% inhibitory concentration (IC50) in experiment [1] was 828 nM.

Molecule `O=C(c1cc(-c2ccc(Cl)cc2Cl)n[nH]1)N1CCCCCC1` gave a half-maximal inhibitory concentration (IC50) in experiment [1] of 1450 nM.

Consider `CC(C)(C)NC(=O)c1cc(-c2ccc(Cl)cc2Cl)n[nH]1`, for which the IC50 in experiment [1] amounted to 398 nM.

`O=C(NCCO)c1cc(-c2ccc(F)cc2F)n[nH]1` registered an IC50 in experiment [1] of 35 nM.

The molecule `O=C(NCCO)c1cc(-c2cc(F)c(Cl)cc2Cl)n[nH]1` displayed an IC50 in experiment [1] of 100 nM.

Turning to `O=C(NCCO)c1cc(-c2ccc(Cl)cc2Cl)n[nH]1`, inhibition in experiment [1] was half-maximal at 44 nM (IC50).

In the case of `NNC(=O)c1cc(-c2ccc(Cl)cc2Cl)n[nH]1`, the IC50 in experiment [1] amounted to 44 nM.

Take `CN(C)C(=O)c1cc(-c2cc(F)c(Cl)cc2Cl)n[nH]1`: half-maximal inhibition in experiment [1] (IC50) required 324 nM.

On to `O=C(c1cc(-c2cc(F)c(Cl)cc2Cl)n[nH]1)N(CCO)CCO`, for which it took 127 nM to reach half-maximal inhibition in experiment [1] (IC50).

`O=C(c1cc(-c2ccc(Cl)cc2Cl)n[nH]1)N(CCO)CCO`: 47 nM corresponded to half-maximal inhibition in experiment [1] (IC50).

In experiment [1], `O=C(NCCCO)c1cc(-c2cc(F)c(Cl)cc2Cl)n[nH]1` came in with an IC50 of 56 nM. The IC50 values of the last two molecules are within 1.5-fold of each other.

Regarding `O=C(c1cc(-c2ccc(Cl)cc2Cl)n[nH]1)N1CCN(CCO)CC1`, in experiment [1], the concentration for half-maximal inhibition (IC50) worked out at 375 nM.

`CC(C)NC(=O)c1cc(-c2ccc(Cl)cc2Cl)n[nH]1` showed an IC50 in experiment [1] of 51 nM.

Turning to `CC(C)NC(=O)c1cc(-c2cc(F)c(Cl)cc2Cl)n[nH]1`, half-maximal inhibition in experiment [1] (IC50) was put at 4850 nM.

With `O=C(c1cc(-c2ccc(Cl)cc2Cl)n[nH]1)N1CCOCC1`, the IC50 in experiment [1] is 574 nM.

In experiment [1], `O=C(NCCCCO)c1cc(-c2ccc(Cl)cc2Cl)n[nH]1` gave an IC50 of 35 nM.

`CCN(CC)C(=O)c1cc(-c2ccc(Cl)cc2Cl)n[nH]1` showed an IC50 in experiment [1] of 285 nM.

For the molecule `CC(C)CNC(=O)c1cc(-c2ccc(Cl)cc2Cl)n[nH]1`, 82 nM corresponded to half-maximal inhibition in experiment [1] (IC50).

In the case of `COCCNC(=O)c1cc(-c2ccc(Cl)cc2Cl)n[nH]1`, the IC50 in experiment [1] stood at 46 nM.

Consider `CC(C)CCNC(=O)c1cc(-c2ccc(Cl)cc2Cl)n[nH]1`, for which, in experiment [1], inhibition was half-maximal at 459 nM (IC50).

In experiment [1], `O=C(NCCO)c1cc(-c2cc(F)c(F)cc2F)n[nH]1` yielded an IC50 of 134 nM.

With `O=C(NCCO)c1cc(-c2ccc(Cl)c(Cl)c2Cl)n[nH]1`, the fold change (FC) in experiment [2] and in experiment [4] was 2000 throughout. Besides, the IC50 in experiment [3] and in experiment [5] was above 10 µM each time.

Molecule `CCN1CCN(C(=O)c2cc(-c3ccc(Cl)cc3Cl)n[nH]2)CC1` yielded an IC50 in experiment [1] of 488 nM. This counts as sub-micromolar.

Molecule `O=C(NCCCO)c1cc(-c2ccc(Cl)cc2Cl)n[nH]1` showed an IC50 in experiment [1] of 31 nM. This IC50 is about 16-fold lower than that of the molecule before.

In general, IC50 refers to the concentration at which inhibition is half-maximal.
